In ChEMBL document CHEMBL4665625, “New pyrido[3,4-g]quinazoline derivatives as CLK1 and DYRK1A inhibitors: synthesis, biological evaluation and binding mode analysis” (Eur J Med Chem, 2019):

Experiments:
[1] = target: T1, Cyclin-dependent kinase 5/CDK5 activator 1 (Homo sapiens) (UniProt Q00535+Q15078); test: Inhibition of recombinant human CDK5/p25 expressed in bacteria assessed as residual activity at 10 uM using histone H1 as substrate in presence of [gamma-33P]ATP relative to control
In short: (§1)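 Human recombinant CDK5/p25 (bacterially expressed) assayed with 0.8 μg/μl histone H1 as substrate and 15 μM [γ-33P]ATP. Residual activity versus DMSO controls, triplicate.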

[2] = target: Dual specificity protein kinase CLK1 (Mus musculus) (UniProt P22518); test: Inhibition of recombinant mouse CLK1 expressed in bacteria assessed as residual activity at 1 uM using GRSRSRSRSRSR as substrate in presence of [gamma-33P]ATP relative to control
Sequence of Dual specificity protein kinase CLK1 (Mus musculus) (P22518 whole entry, looked up): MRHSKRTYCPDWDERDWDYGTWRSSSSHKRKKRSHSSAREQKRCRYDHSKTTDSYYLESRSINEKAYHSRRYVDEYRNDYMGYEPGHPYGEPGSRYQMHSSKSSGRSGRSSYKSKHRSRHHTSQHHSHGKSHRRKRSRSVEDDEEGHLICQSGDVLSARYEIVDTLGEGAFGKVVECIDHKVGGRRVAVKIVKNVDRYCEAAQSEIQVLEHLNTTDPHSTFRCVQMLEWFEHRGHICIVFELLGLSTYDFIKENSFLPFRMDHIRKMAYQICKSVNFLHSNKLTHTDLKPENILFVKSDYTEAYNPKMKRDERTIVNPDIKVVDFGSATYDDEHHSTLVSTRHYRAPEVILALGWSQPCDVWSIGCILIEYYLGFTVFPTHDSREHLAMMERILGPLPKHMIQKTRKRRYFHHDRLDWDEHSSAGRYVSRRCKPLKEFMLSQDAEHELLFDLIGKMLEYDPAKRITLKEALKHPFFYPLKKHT

[3] = target: T1, Cyclin-dependent kinase 5/CDK5 activator 1 (Homo sapiens); test: Inhibition of recombinant human CDK5/p25 expressed in bacteria assessed as residual activity at 1 uM using histone H1 as substrate in presence of [gamma-33P]ATP relative to control; in short: as §1
[4] = target: Dual specificity tyrosine-phosphorylation-regulated kinase 1A (Rattus norvegicus) (UniProt Q63470); test: Inhibition of rat DYRK1A kinase domain (1 to 499 residues) expressed in bacteria assessed as residual activity at 10 uM using KKISGRLSPIMTEQ as substrate in presence of [gamma-33P]ATP relative to control
In short: (§2)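 Buffer: 10 mM MgCl2, 1 mM EGTA, 1 mM DTT, 25 mM Tris-HCl pH 7.5, 50 μg/ml heparin, 0.15 mg/ml BSA.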

Sus scrofa domesticus [5] = species on record: Sus scrofa domesticus; test: Inhibition of porcine brain CK1delta/epsilon assessed as residual activity at 10 uM using RRKHAAIGSpAYSITA as substrate in presence of [gamma-33P]ATP relative to control; format: tissue-based
[6] = target: T2, Glycogen synthase kinase-3 (Sus scrofa) (UniProt B2LUN4+I6LNT8); test: Inhibition of porcine brain GSK-3alpha/beta assessed as residual activity at 10 uM using YRRAAVPPSPSLSRHSSPHQSpEDEEE as substrate in presence of [gamma-33P]ATP relative to control; format: tissue-based; settings: Sus scrofa domesticus
Sus scrofa domesticus [7] = species on record: Sus scrofa domesticus; test: Inhibition of porcine brain CK1delta/epsilon assessed as residual activity at 1 uM using RRKHAAIGSpAYSITA as substrate in presence of [gamma-33P]ATP relative to control; format: tissue-based
[8] = target: T2, Glycogen synthase kinase-3 (Sus scrofa); test: Inhibition of porcine brain GSK-3alpha/beta assessed as residual activity at 1 uM using YRRAAVPPSPSLSRHSSPHQSpEDEEE as substrate in presence of [gamma-33P]ATP relative to control; format: tissue-based; settings: Sus scrofa domesticus
In short: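 Affinity-purified porcine brain GSK-3α/β with 0.01 µg/µl GS-1 peptide (phosphoserine-primed) as substrate and 15 µM [γ-33P]ATP. Buffer was 25 mM Tris-HCl pH 7.5, 10 mM MgCl2, 1 mM EGTA, 1 mM DTT, 50 µg/ml heparin and 0.15 mg/ml BSA. Radioactive incorporation was compared with DMSO-dilution controls, in triplicate.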

[9] = target: Dual specificity tyrosine-phosphorylation-regulated kinase 1A (Rattus norvegicus) (UniProt Q63470); test: Inhibition of rat DYRK1A kinase domain (1 to 499 residues) expressed in bacteria assessed as residual activity at 1 uM using KKISGRLSPIMTEQ as substrate in presence of [gamma-33P]ATP relative to control; in short: as §2
[10] = target: Dual specificity protein kinase CLK1 (Mus musculus) (UniProt P22518); test: Inhibition of recombinant mouse CLK1 expressed in bacteria assessed as residual activity at 10 uM using GRSRSRSRSRSR as substrate in presence of [gamma-33P]ATP relative to control
U2OS = test: Antiproliferative activity against human U2OS cells assessed as cell viability at 2 uM after 48 hrs by CellTiter96 AQueous assay relative to control; format: functional; settings: read-out: Activity
In short: (§3)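 Cells grown in McCoy's 5a (HCT116), DMEM (SH-SY5Y, MDA-MB231, U-2 OS) or DMEM:F12 (hTERT-RPE1), each with 10% fetal calf serum, 2 mM L-glutamine, penicillin/streptomycin. Exposed to compound at 2 μM for 48 h; viability read by CellTiter96 AQueous per manufacturer, as % of DMSO-treated cells. Triplicate, mean ± SD; staurosporine as positive control.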

MDA-MB-231 = test: Antiproliferative activity against human MDA-MB-231 cells assessed as cell viability at 2 uM after 48 hrs by CellTiter96 AQueous assay relative to control; format: functional; settings: read-out: Activity; in short: as §3
SH-SY5Y = test: Antiproliferative activity against human SH-SY5Y cells assessed as cell viability at 2 uM after 48 hrs by CellTiter96 AQueous assay relative to control; format: functional; settings: read-out: Activity; in short: as §3
HCT-116 = test: Antiproliferative activity against human HCT116 cells assessed as cell viability at 2 uM after 48 hrs by CellTiter96 AQueous assay relative to control; format: functional; settings: read-out: Activity; in short: as §3
[11] = Antiproliferative activity against hTERT-RPE1 cells assessed as cell viability at 2 uM after 48 hrs by CellTiter96 AQueous assay relative to control; format: cell-based, TERT-RPE1; settings: human, read-out: Activity; in short: as §3

T1 sequence (Q00535 whole entry): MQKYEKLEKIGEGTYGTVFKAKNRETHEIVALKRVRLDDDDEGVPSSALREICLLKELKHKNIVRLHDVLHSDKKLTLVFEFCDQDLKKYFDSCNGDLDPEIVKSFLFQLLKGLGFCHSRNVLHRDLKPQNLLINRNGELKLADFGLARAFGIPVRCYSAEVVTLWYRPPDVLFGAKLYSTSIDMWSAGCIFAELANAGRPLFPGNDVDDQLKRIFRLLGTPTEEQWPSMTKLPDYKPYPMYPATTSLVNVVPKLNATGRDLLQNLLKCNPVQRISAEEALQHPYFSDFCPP
T1 sequence (Q15078 99-307 partner limits assumed): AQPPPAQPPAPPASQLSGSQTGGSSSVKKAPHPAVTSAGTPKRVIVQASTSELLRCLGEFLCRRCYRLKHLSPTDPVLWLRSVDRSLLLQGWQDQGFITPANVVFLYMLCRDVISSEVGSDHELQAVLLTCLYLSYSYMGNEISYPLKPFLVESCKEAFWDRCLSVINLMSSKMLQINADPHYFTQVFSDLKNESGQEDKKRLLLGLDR

Structure (SMILES) | Activity [1] [%] | Activity [2] [%] | Activity [3] [%] | Activity [4] [%] | Activity (Sus scrofa domesticus [5]) [%] | Activity [6] [%] | Activity (Sus scrofa domesticus [7]) [%] | Activity [8] [%] | Activity [9] [%] | Activity [10] [%] | viability at 2 µM (U2OS) [%] | viability at 2 µM (MDA-MB-231) [%] | viability at 2 µM (SH-SY5Y) [%] | viability at 2 µM (HCT-116) [%] | viability at 48 h, 2 µM [11] [%]
CN(C)CCNc1ncc2cc3cnccc3c(N)c2n1 | 86 | 51 | 96 | 32 | 82 | 48 | 78 | 58 | 60 | 21 |  |  |  |  | 
CN(C)CCCNc1ncc2cc3cnccc3c([N+](=O)[O-])c2n1 | 64 | 27 | 100 | 31 | 59 | 24 | 86 | 80 | 84 | 3 |  |  |  |  | 
CN[C@@H]1C[C@H]2O[C@@](C)([C@@H]1OC)n1c3ccccc3c3c4c(c5c6ccccc6n2c5c31)C(=O)NC4 [STAUROSPORINE] |  |  |  |  |  |  |  |  |  |  | 0.4 | 3.9 | 9.4 | 27 | 9.1
CCN(CC)CCNc1ncc2cc3cnccc3c(N)c2n1 | 40 | 31 | 97 | 6 | 60 | 34 | 91 | 73 | 49 | 3 |  |  |  |  | 
CN1CCN(CCNc2ncc3cc4cnccc4c([N+](=O)[O-])c3n2)CC1 | 77 | 32 | 84 | 6 | 38 | 22 | 63 | 69 | 32 | 0 |  |  |  |  | 
O=[N+]([O-])c1c2ccncc2cc2cnc(NCCCN3CCCC3)nc12 | 50 | 37 | 100 | 6 | 37 | 24 | 100 | 78 | 87 | 5 |  |  |  |  | 
O=[N+]([O-])c1c2ccncc2cc2cnc(NCCN3CCOCC3)nc12 | 69 | 36 | 100 | 20 | 75 | 43 | 93 | 88 | 73 | 5 |  |  |  |  | 
Nc1c2ccncc2cc2cnc(-c3ccccc3)nc12 | 65 | 68 | 92 | 41 | 51 | 40 | 62 | 85 | 80 | 32 |  |  |  |  | 
CCN(CC)CCCNc1ncc2cc3cnccc3c([N+](=O)[O-])c2n1 | 50 | 31 | 100 | 23 | 59 | 24 | 87 | 92 | 72 | 4 |  |  |  |  | 
Nc1c2ccncc2cc2cnc(NCCCN3CCCCC3)nc12 | 62 | 30 | 100 | 4 | 48 | 30 | 76 | 51 | 26 | 4 |  |  |  |  | 
O=[N+]([O-])c1c2ccncc2cc2cnc(NCCN3CCCC3)nc12 | 83 | 27 | 100 | 29 | 73 | 33 | 92 | 81 | 83 | 7 |  |  |  |  | 
